These results are taken from ChEMBL document CHEMBL1136142, “Synthesis, biological evaluation and DNA binding properties of novel bleomycin analogues” (Bioorg Med Chem Lett, 2003).

One assay deals with BGC-823. In words: In vitro antitumor activity against BGC-823 cell lines by using MTT assay. Format: functional, cell-based. To be noted: Homo sapiens. In short, it runs like this:
(§1)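 Tetrazolium salt (MTT) read-out of in vitro growth inhibition; the reported value is the concentration producing 50% inhibition (IC50).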

The next assay relates to HeLa. Kind of assay: In vitro antitumor activity against HeLa cell lines by using MTT assay. Format: functional, cell-based. To be noted: Homo sapiens. In short, it runs like this:
as §1
(Tetrazolium assays rely on reduction of a dye to a coloured formazan, in cell work by metabolically active cells.)

`CCCC(=O)NCCCCNCCCNC(=O)c1csc(-c2csc(CCNC(=O)[C@@H](NC(=O)[C@@H](C)C(O)C(C)NC(=O)[C@@H](NC(=O)c3nc([C@H](CC(N)=O)NCC(N)C(N)=O)nc(N)c3C)[C@@H](O[C@@H]3O[C@@H](CO)[C@@H](O)[C@@H](O)[C@@H]3OC3O[C@H](CO)[C@@H](O)[C@H](OC(N)=O)[C@@H]3O)c3c[nH]cn3)[C@@H](C)O)n2)n1` (some centres undefined): the IC50 (usually the concentration that gives 50% inhibition) came out at 2.62 µM with BGC-823 and 13.8 µM with HeLa.

As to `CC(=O)NCCCCNCCCNC(=O)c1csc(-c2csc(CCNC(=O)[C@@H](NC(=O)[C@@H](C)C(O)C(C)NC(=O)[C@@H](NC(=O)c3nc([C@H](CC(N)=O)NCC(N)C(N)=O)nc(N)c3C)[C@@H](O[C@@H]3O[C@@H](CO)[C@@H](O)[C@@H](O)[C@@H]3O[C@H]3O[C@H](CO)[C@@H](O)[C@H](OC(N)=O)[C@@H]3O)c3c[nH]cn3)[C@@H](C)O)n2)n1` (some centres undefined), the concentration for half-maximal inhibition (IC50) in the assay on BGC-823 is 22.1 µM; in the assay with HeLa, 15.3 µM.

`CCC(=O)NCCCCNCCCNC(=O)c1csc(-c2csc(CCNC(=O)[C@@H](NC(=O)[C@@H](C)C(O)C(C)NC(=O)[C@@H](NC(=O)c3nc([C@H](CC(N)=O)NCC(N)C(N)=O)nc(N)c3C)[C@@H](O[C@@H]3O[C@@H](CO)[C@@H](O)[C@@H](O)[C@@H]3O[C@H]3O[C@H](CO)[C@@H](O)[C@H](OC(N)=O)[C@@H]3O)c3c[nH]cn3)[C@@H](C)O)n2)n1` (some centres undefined): the IC50 amounted to 6.46 µM in the assay on BGC-823 and 14.4 µM in the assay with HeLa.

Take `Cc1c(N)nc([C@H](CC(N)=O)NCC(N)C(N)=O)nc1C(=O)N[C@H](C(=O)NC(C)C(O)[C@H](C)C(=O)N[C@H](C(=O)NCCc1nc(-c2nc(C(=O)NCCCNCCCCNC(=O)c3ccccn3)cs2)cs1)[C@@H](C)O)[C@@H](O[C@@H]1O[C@@H](CO)[C@@H](O)[C@@H](O)[C@@H]1O[C@H]1O[C@H](CO)[C@@H](O)[C@H](OC(N)=O)[C@@H]1O)c1c[nH]cn1` (some centres undefined): the IC50 came to 10.8 µM with BGC-823 and 14.8 µM in the assay with HeLa.

As to `Cc1c(N)nc([C@H](CC(N)=O)NCC(N)C(N)=O)nc1C(=O)N[C@H](C(=O)NC(C)C(O)[C@H](C)C(=O)N[C@H](C(=O)NCCc1nc(-c2nc(C(=O)NCCCNCCCCNC=O)cs2)cs1)[C@@H](C)O)[C@@H](O[C@@H]1O[C@@H](CO)[C@@H](O)[C@@H](O)[C@@H]1O[C@H]1O[C@H](CO)[C@@H](O)[C@H](OC(N)=O)[C@@H]1O)c1c[nH]cn1` (some centres undefined), the results for the IC50 with BGC-823 and in the assay on HeLa were 31 µM and 12.2 µM, respectively.

On to `Cc1c(N)nc([C@H](CC(N)=O)NCC(N)C(N)=O)nc1C(=O)N[C@H](C(=O)NC(C)C(O)[C@H](C)C(=O)N[C@H](C(=O)NCCc1nc(-c2nc(C(=O)NCCCNCCCCNC(=O)c3ccccc3)cs2)cs1)[C@@H](C)O)[C@@H](O[C@@H]1O[C@@H](CO)[C@@H](O)[C@@H](O)[C@@H]1O[C@H]1O[C@H](CO)[C@@H](O)[C@H](OC(N)=O)[C@@H]1O)c1c[nH]cn1` (some centres undefined), for which the figures for the half-inhibitory concentration (IC50) in the assay with BGC-823 and with HeLa were 7.46 µM and 11.7 µM, respectively.

For `Cc1c(N)nc([C@H](CC(N)=O)NCC(N)C(N)=O)nc1C(=O)N[C@H](C(=O)NC(C)C(O)[C@H](C)C(=O)N[C@H](C(=O)NCCc1nc(-c2nc(C(=O)NCCC[S+](C)C)cs2)cs1)[C@@H](C)O)[C@@H](O[C@@H]1O[C@@H](CO)[C@@H](O)[C@H](O)[C@@H]1O[C@H]1O[C@H](CO)[C@@H](O)[C@H](OC(N)=O)[C@@H]1O)c1c[nH]cn1` (some centres undefined), the concentration for half-maximal inhibition (IC50) came to 10.1 µM in the assay on BGC-823 and 16.2 µM in the assay on HeLa.
